The record followed here is ChEMBL document CHEMBL2093137, “WHO-TDR NTD Screening”.

A short description of series [1]: WHO-TDR: Cytotoxicity. Type of series: toxicity, cell-based. The conditions noted are these: human, MRC5 cells.
In series [2] the test system is Plasmodium falciparum K1. As to the kind of experiment: WHO-TDR: Malaria. Type of series: functional, organism-based, Homo sapiens. The conditions noted are these: Erythrocyte. A digest of the protocol: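 Life Chemicals supplied the diverse library of 10,000 compounds, which had been filtered for drug-likeness and reactive groups. Each was screened against the K1 strain of Plasmodium falciparum at its intra-erythrocytic stage in human red blood cells, using previously published standard procedures and a reference drug as positive control. The table reports IC50 for antiplasmodial potency.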

In series [3] the test system is Trypanosoma cruzi. The experiment in a line: WHO-TDR: Chagas disease. Format: functional, organism-based, Homo sapiens. To be noted: MRC5. The procedure, abridged:
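A diverse library of 10,000 compounds from Life Chemicals, filtered for drug-likeness and reactive groups, was screened against intracellular amastigotes of Trypanosoma cruzi Tulahuen CL2 beta-galactosidase strain. The parasites were grown in MRC-5SV2 human lung fibroblast host cells, and a reference drug served as positive control under previously published standard procedures. Antiparasitic potency is given as IC50.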

In series [4] the test system is Trypanosoma brucei brucei. The experiment in a line: WHO-TDR: Human African Trypanosomiasis (HAT). Type of series: functional, organism-based. To be noted: Squib-427. A digest of the protocol: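 Following previously published standard procedures, with reference drugs as positive controls, a whole-organism assay was run against bloodstream-form Trypanosoma brucei, Squib 427 strain. The compounds, 10,000 in all, came from a diverse Life Chemicals library filtered for drug-likeness and reactive groups. Reported values are IC50 for antiparasitic potency.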

The subject of series [5] is Leishmania infantum. As to the kind of experiment: WHO-TDR: Leishmaniasis. Type of series: functional, organism-based, Mus musculus. The conditions noted are these: Macrophage. A digest of the protocol: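 IC50 values describe antiparasitic potency in this whole-organism screen. Leishmania infantum MHOM/MA(BE)/67 amastigotes were tested inside murine peritoneal macrophages against a 10,000-compound diverse Life Chemicals library. A reference drug served as positive control.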

Series [6] has as its system Schistosoma mansoni. The experiment in a line: WHO-TDR: Schistosomiasis. On the set-up: concentration or dose not given beside the values. Format: functional. The procedure, abridged:
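Percent inhibition and IC50 describe activity against whole Schistosoma mansoni worms of the Puerto Rican strain, tested as larvae and/or adults. The compounds screened were a diverse set of 10,000 from Life Chemicals, filtered for drug-likeness and reactive groups. Testing followed previously published standard procedures, with a reference drug as positive control.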

For series [7], the system named is Onchocerca ochengi. As to the kind of experiment: (§1) WHO-TDR: Onchocerciasis. On the set-up: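 at 12.5 µM on microfilariae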. Type of series: functional. A digest of the protocol: (§2)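 Percent inhibition and IC50 describe activity against microfilariae of Onchocerca ochengi or Onchocerca lienalis, used as animal-pathogen substitutes for the human parasite. The compounds tested made up a 10,000-member diverse library from Life Chemicals.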

The test system of series [8] is Onchocerca ochengi. The description is as §1. Type of series: functional. Set-up: concentration or dose not given beside the values. The procedure, abridged: as §2
The source holds these as a separate data set.

The test system of series [9] is Onchocerca lienalis. The description is as §1. Format: functional. On the set-up: concentration or dose not given beside the values. The procedure, abridged:
as §2

Series [10] concerns Brugia malayi. The experiment in a line: WHO-TDR: Lymphatic Filariasis. Type of series: functional. Set-up: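 tested at 10 µM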. The procedure, abridged: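 The screening set was a 10,000-compound diverse library from Life Chemicals, filtered for drug-likeness and for reactive groups. It was run against Brugia malayi microfilariae as whole organisms, using previously published standard procedures. Reference drugs acted as positive controls, and activity is reported both as percent inhibition and as IC50.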

Values after ≈ are worked out from the molar mass of the structure shown. Bounds are passed on as bounds.

As to `Cc1cc(NC(=O)COc2ccc(Cl)cc2)n(-c2nc(C)c(C)c(=O)[nH]2)n1`, the IC50 is 0.338 µg/mL (≈ 0.872 µM) in series [1]; 2.07 µg/mL (≈ 5.33 µM) in [2]; 0.359 µg/mL (≈ 0.926 µM) in [3]; 0.377 µg/mL (≈ 0.971 µM) in series [4]; above 11.6 µg/mL in series [5]. The “% Inhibition” value came to 0% in [6], 50% in series [7] and 0% in series [8].
Turning to `NC(=O)c1csc(NC(=O)C2(c3ccc(Cl)cc3)CCCC2)n1`, the IC50 in series [1] was above 10.5 µg/mL; in series [2] it was above 10.5 µg/mL; in [3], above 10.5 µg/mL; in [4], 3.72 µg/mL (≈ 10.6 µM); in series [5] it was above 10.5 µg/mL. In addition, the “% Inhibition” value is 0% in series [6], 100% in series [7] and 0% in [8].
With `O=C(CC1CCCC1)Nc1nc(CSCc2ccc(F)cc2)cs1`, the IC50 in series [1] is above 10.9 µg/mL; in [2], 3.04 µg/mL (≈ 8.35 µM); in series [3] it was 2.43 µg/mL (≈ 6.67 µM); in [4], 3.5 µg/mL (≈ 9.6 µM); in [5] it was above 10.9 µg/mL. The “% Inhibition” value in series [6] was 0%; in series [7] it was 100%; in series [8] it was 0%.
As to `C=CCN1C(=O)C(C)(C)COc2cc(NS(=O)(=O)c3ccccc3Cl)ccc21`, the IC50 in series [1] is above 12.6 µg/mL; in [2], above 12.6 µg/mL; in series [3], 4.05 µg/mL (≈ 9.61 µM); in series [4] it was 4.04 µg/mL (≈ 9.6 µM); in series [5] it was 4.09 µg/mL (≈ 9.71 µM). Moreover, the “% Inhibition” value is given as 0% in series [6], 100% in series [7] and 0% in [8].
For `Cc1cc(C(=O)Nc2nc(-c3ccc4c(c3)OCCO4)cs2)n(C)n1`, the IC50 in series [1], in series [2], in series [3], in series [4] and in [5] was above 10.7 µg/mL throughout. In addition, the results for the “% Inhibition” value in series [6], in [7] and in series [8] were 0%, 100% and 0%, respectively.
For `O=C(Nc1onc2c1CCC2)c1cccc(F)c1`, the IC50 was 4.88 µg/mL (≈ 19.8 µM) in series [1]; above 7.39 µg/mL in series [2]; 2.12 µg/mL (≈ 8.63 µM) in series [3]; 2.42 µg/mL (≈ 9.83 µM) in series [4]; above 7.39 µg/mL in [5]. The “% Inhibition” value was determined as 0% in [6], 100% in [7] and 0% in [8].
On to `COc1ccc(Cl)cc1S(=O)(=O)Nc1ccc2c(c1)CCC(=O)N2CCC(C)C`, for which the IC50 in series [1] is above 13.1 µg/mL; in series [2] it was above 13.1 µg/mL; in series [3] it was above 13.1 µg/mL; in [4], 10.2 µg/mL (≈ 23.4 µM); in [5], above 13.1 µg/mL. The “% Inhibition” value came to 0% in [6], 100% in series [7] and 0% in [8].
With `CS(=O)(=O)c1ccc(CC(=O)Nc2nc3c(s2)-c2cccc4cccc-3c24)cc1`, the IC50 amounted to 0.688 µg/mL (≈ 1.64 µM) in [1]; 7.42 µg/mL (≈ 17.6 µM) in series [2]; 0.317 µg/mL (≈ 0.754 µM) in [3]; 4.29 µg/mL (≈ 10.2 µM) in series [4]; 4.08 µg/mL (≈ 9.71 µM) in series [5]. Further, the “% Inhibition” value in [6] amounted to 0%; in series [9], 11.35%; in [10], 0%.
As for `CCOc1ccc2nc(N(Cc3cccnc3)C(=O)CSc3ccc(F)cc3)sc2c1`, the IC50 in [1] is above 13.6 µg/mL; in series [2] it was 11 µg/mL (≈ 24.2 µM); in series [3] it was 0.223 µg/mL (≈ 0.492 µM); in [4], above 13.6 µg/mL; in series [5], above 13.6 µg/mL. For the same compound, the “% Inhibition” value in series [6] was determined as 0%; in [9], 26.7%; in series [10] it was 0%.
For `O=C(CSc1ccc(-c2ccc(-n3cccn3)cc2)nn1)Nc1ccc2c(c1)OCO2`, the IC50 in series [1] is above 12.9 µg/mL; in series [2], above 12.9 µg/mL; in series [3], above 12.9 µg/mL; in series [4] it was above 12.9 µg/mL; in series [5], 0.419 µg/mL (≈ 0.971 µM). Moreover, the “% Inhibition” value in [6] worked out at 0%; in series [9], 13.3%; in series [10], 0%.
As for `CCOC(=O)CCNC(=O)NCC1CC(=O)N(c2ccc(Cl)cc2)C1` (stereo unspecified), the IC50 in series [1], in [2], in series [3], in series [4] and in series [5] was above 11 µg/mL in each case. For the same compound, the “% Inhibition” value in series [6] was 0%; in series [8], 100%.
Regarding `CC(C)S(=O)(=O)c1ccc(C(=O)Nc2ccccc2-c2nc3ccccc3[nH]2)cc1`, the IC50 in [1] is above 12.6 µg/mL; in series [2], above 12.6 µg/mL; in series [3], above 12.6 µg/mL; in series [4], above 12.6 µg/mL; in series [5] it was 0.407 µg/mL (≈ 0.97 µM). The results for the “% Inhibition” value in series [6], in series [9] and in series [10] were 0%, 13.3% and 0%, respectively.
In the case of `Oc1ccc(Br)cc1/C=N/Nc1ncnc2[nH]cnc12`, the IC50 worked out at 0.364 µg/mL (≈ 1.09 µM) in [1]; 3.68 µg/mL (≈ 11 µM) in series [2]; 0.193 µg/mL (≈ 0.579 µM) in [3]; 0.341 µg/mL (≈ 1.02 µM) in [4]; 3.24 µg/mL (≈ 9.71 µM) in series [5]. Moreover, the “% Inhibition” value is listed as 0% in series [6], -1% in series [9] and 50% in series [10].
Regarding `O=C(CCSc1ccccc1)N(Cc1ccccn1)c1nc2ccccc2s1`, the IC50 is above 12.2 µg/mL in [1]; 11.3 µg/mL (≈ 28 µM) in series [2]; 0.466 µg/mL (≈ 1.15 µM) in [3]; above 12.2 µg/mL in series [4]; above 12.2 µg/mL in series [5]. In addition, the “% Inhibition” value in [6] is listed as 0%; in series [9] it was 11.35%; in series [10], 0%.
On to `Cc1nn(-c2ccc(F)cc2)c2ncc(C(=O)NCc3ccco3)c(Cl)c12`, for which the IC50 in series [1] stood at 1.31 µg/mL (≈ 3.41 µM); in series [2] it was 8.26 µg/mL (≈ 21.5 µM); in [3], 0.398 µg/mL (≈ 1.03 µM); in series [4], 0.292 µg/mL (≈ 0.759 µM); in series [5], 3.74 µg/mL (≈ 9.71 µM). Further, the “% Inhibition” value was found to be 25% in [6], 0% in [9] and 0% in [10].
With `COc1ccc(SCC(=O)Nc2nc(-c3ccccn3)cs2)cc1`, the IC50 is above 10.7 µg/mL in series [1]; above 10.7 µg/mL in series [2]; 0.356 µg/mL (≈ 0.996 µM) in series [3]; 0.347 µg/mL (≈ 0.971 µM) in series [4]; above 10.7 µg/mL in series [5]. The “% Inhibition” value in series [6] is recorded as 0%; in series [9] it was 86.55%; in [10], 0%.
In the case of `CCS(=O)(=O)c1ccc(CC(=O)Nc2nc3c(s2)CCc2ccccc2-3)cc1`, the IC50 was 0.908 µg/mL (≈ 2.2 µM) in [1]; 12.4 µg/mL (≈ 30 µM) in series [2]; 0.436 µg/mL (≈ 1.06 µM) in series [3]; 4.01 µg/mL (≈ 9.71 µM) in series [4]; above 12.4 µg/mL in series [5]. For the same compound, the “% Inhibition” value in series [6], in series [9] and in [10] was 0% in each case.
Consider `COc1ccc(Cl)c2sc(N(CCCN(C)C)C(=O)c3ccco3)nc12`, for which the IC50 was 4.17 µg/mL (≈ 10.6 µM) in [1]; above 12.9 µg/mL in series [2]; 1.36 µg/mL (≈ 3.46 µM) in [3]; 4.08 µg/mL (≈ 10.4 µM) in series [4]; 0.418 µg/mL (≈ 1.06 µM) in series [5]. Further, the “% Inhibition” value in series [6], in [9] and in series [10] was 0% throughout.
Regarding `CCN(C1CCCCC1)S(=O)(=O)c1ccc(C(=O)Nc2nnc(-c3ccco3)o2)cc1`, the concentration for half-maximal inhibition (IC50) in [1] is 6.19 µg/mL (≈ 13.9 µM); in series [2], above 13.3 µg/mL; in [3], 0.442 µg/mL (≈ 0.994 µM); in series [4], 4.32 µg/mL (≈ 9.71 µM); in series [5], 4.32 µg/mL (≈ 9.71 µM). For the same compound, the “% Inhibition” value in [6] worked out at 0%; in [9], 20%; in [10] it was 0%.
